Experimental data: ChEMBL document CHEMBL1142148, “Antibiotic susceptibility profile of bifidobacteria as affected by oxgall, acid, and hydrogen peroxide stress” (2007)
Values after ≈ are worked out from the molar mass of the structure shown.

Tests used:
[1] = system: Bifidobacterium pseudolongum; assay: Antimicrobial activity against 60 min 1 M HCl-stressed Bifidobacterium pseudolongum ATCC 25562 after 18 hrs; format: functional
Summary of the method: (§1)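 Mid-log MRS culture pelleted and resuspended in MRS broth brought to pH 2.0 with 1 M HCl, held anaerobically at 37°C for 60 min, then subcultured in MRS (pH 6.5) for 24 h anaerobically before MIC testing by broth microdilution (as for unstressed cells). Table footnote gives 18 h anaerobic regrowth after the stress. MIC is the median of four repetitions.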

[2] = system: Bifidobacterium breve; assay: Antimicrobial activity against 90 mins hydrogen peroxide-stressed Bifidobacterium breve R0070 after 18 hrs; format: functional
Summary of the method: (§2)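 Stress applied for 90 min at 37°C under anaerobic conditions, using MRS (initial pH 6.5) containing H2O2 at each strain's own inhibitory concentration. The H2O2 level was set beforehand by microplate tolerance testing. Challenged cells were regrown in MRS for 24 h (footnote: 18 h) before MIC testing by broth microdilution. Median of four repetitions.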

[3] = system: Bifidobacterium bifidum; assay: Antimicrobial activity against 60 min 1 M HCl-stressed Bifidobacterium bifidum BB12 after 18 hrs; format: functional; summary of the method: as §1
[4] = system: Bifidobacterium longum; assay: Antimicrobial activity against 90 mins oxgall-stressed Bifidobacterium longum R0175 after 18 hrs; format: functional
Summary of the method: (§3)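 Cells pelleted from mid-log MRS culture and resuspended in MRS (initial pH 6.5) with 0.3% (wt/vol) oxgall for 90 min anaerobically at 37°C. They were then regrown in MRS pH 6.5 for 24 h (footnote: 18 h) anaerobically and tested for MIC by the same broth microdilution assay. Median of four repetitions.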

[5] = system: Bifidobacterium longum; assay: Antimicrobial activity against 90 mins oxgall-stressed Bifidobacterium longum ATCC 15707 after 18 hrs; format: functional; summary of the method: as §3
[6] = system: Bifidobacterium longum; assay: Antimicrobial activity against Bifidobacterium longum ATCC 15707; format: functional
Summary of the method: (§4)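 Broth microdilution in MRS plus 0.05% L-cysteine-HCl. Mid-log culture adjusted to OD650 0.1, giving about 2.5 × 10^4 to 5.0 × 10^4 CFU/well, then added to twofold serial dilutions of agent. Plates incubated anaerobically at 37°C for 18 h and read at OD650. MIC is the lowest concentration matching the uninoculated blank OD, taken as the median of four repeats.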

[7] = system: Bifidobacterium bifidum; assay: Antimicrobial activity against Bifidobacterium bifidum ATCC 15696; format: functional; summary of the method: as §4
[8] = system: Bifidobacterium longum; assay: Antimicrobial activity against 60 min 1 M HCl-stressed Bifidobacterium longum P/N 601377 after 18 hrs; format: functional; summary of the method: as §1
[9] = system: Bifidobacterium thermophilum; assay: Antimicrobial activity against 90 mins oxgall-stressed Bifidobacterium thermophilum ATCC 25866 after 18 hrs; format: functional; summary of the method: as §3
[10] = system: Bifidobacterium bifidum; assay: Antimicrobial activity against 90 mins oxgall-stressed Bifidobacterium bifidum ATCC 15696 after 18 hrs; format: functional; summary of the method: as §3
[11] = system: Bifidobacterium animalis; assay: Antimicrobial activity against 90 mins hydrogen peroxide-stressed Bifidobacterium animalis ATCC 27536 after 18 hrs; format: functional; summary of the method: as §2
[12] = system: Bifidobacterium longum; assay: Antimicrobial activity against Bifidobacterium longum P/N 601377; format: functional; summary of the method: as §4
[13] = Antimicrobial activity against 90 mins oxgall-stressed Bifidobacterium infantis ATCC 15697 after 18 hrs; format: functional, Bifidobacterium longum subsp. infantis; settings: Bifidobacterium longum; summary of the method: as §3
[14] = system: Bifidobacterium bifidum; assay: Antimicrobial activity against 90 mins hydrogen peroxide-stressed Bifidobacterium bifidum R0071 after 18 hrs; format: functional; summary of the method: as §2
[15] = system: Bifidobacterium breve; assay: Antimicrobial activity against 90 mins oxgall-stressed Bifidobacterium breve ATCC 15700 after 18 hrs; format: functional; summary of the method: as §3
[16] = system: Bifidobacterium longum; assay: Antimicrobial activity against 90 mins oxgall-stressed Bifidobacterium longum P/N 601377 after 18 hrs; format: functional; summary of the method: as §3
[17] = system: Bifidobacterium thermophilum; assay: Antimicrobial activity against 90 mins hydrogen peroxide-stressed Bifidobacterium thermophilum ATCC 25866 after 18 hrs; format: functional; summary of the method: as §2
[18] = system: Bifidobacterium longum; assay: Antimicrobial activity against Bifidobacterium longum ATCC 15708; format: functional; summary of the method: as §4
[19] = Antimicrobial activity against Bifidobacterium infantis ATCC 15697; format: functional, Bifidobacterium longum subsp. infantis; settings: Bifidobacterium longum; summary of the method: as §4
[20] = system: Bifidobacterium breve; assay: Antimicrobial activity against 90 mins oxgall-stressed Bifidobacterium breve R0070 after 18 hrs; format: functional; summary of the method: as §3
[21] = system: Bifidobacterium pseudolongum; assay: Antimicrobial activity against 90 mins oxgall-stressed Bifidobacterium pseudolongum ATCC 25562 after 18 hrs; format: functional; summary of the method: as §3
[22] = system: Bifidobacterium breve; assay: Antimicrobial activity against 60 min 1 M HCl-stressed Bifidobacterium breve R0070 after 18 hrs; format: functional; summary of the method: as §1
[23] = system: Bifidobacterium breve; assay: Antimicrobial activity against 90 mins hydrogen peroxide-stressed Bifidobacterium breve ATCC 15700 after 18 hrs; format: functional; summary of the method: as §2
[24] = system: Bifidobacterium thermophilum; assay: Antimicrobial activity against 60 min 1 M HCl-stressed Bifidobacterium thermophilum ATCC 25866 after 18 hrs; format: functional; summary of the method: as §1
[25] = system: Bifidobacterium bifidum; assay: Antimicrobial activity against Bifidobacterium bifidum BB12; format: functional; summary of the method: as §4
[26] = system: Bifidobacterium breve; assay: Antimicrobial activity against 60 min 1 M HCl-stressed Bifidobacterium breve ATCC 15700 after 18 hrs; format: functional; summary of the method: as §1
[27] = system: Bifidobacterium bifidum; assay: Antimicrobial activity against 60 min 1 M HCl-stressed Bifidobacterium bifidum R0071 after 18 hrs; format: functional; summary of the method: as §1
[28] = system: Bifidobacterium pseudolongum; assay: Antimicrobial activity against Bifidobacterium pseudolongum ATCC 25562; format: functional; summary of the method: as §4
[29] = system: Bifidobacterium breve; assay: Antimicrobial activity against Bifidobacterium breve R0070; format: functional; summary of the method: as §4
[30] = system: Bifidobacterium longum; assay: Antimicrobial activity against 60 min 1 M HCl-stressed Bifidobacterium longum ATCC 15707 after 18 hrs; format: functional; summary of the method: as §1
[31] = system: Bifidobacterium breve; assay: Antimicrobial activity against Bifidobacterium breve ATCC 15700; format: functional; summary of the method: as §4
[32] = system: Bifidobacterium longum; assay: Antimicrobial activity against 90 mins hydrogen peroxide-stressed Bifidobacterium longum ATCC 15708 after 18 hrs; format: functional; summary of the method: as §2
[33] = system: Bifidobacterium bifidum; assay: Antimicrobial activity against 90 mins oxgall-stressed Bifidobacterium bifidum R0071 after 18 hrs; format: functional; summary of the method: as §3
[34] = system: Bifidobacterium animalis; assay: Antimicrobial activity against 60 min 1 M HCl-stressed Bifidobacterium animalis ATCC 27536 after 18 hrs; format: functional; summary of the method: as §1
[35] = system: Bifidobacterium animalis; assay: Antimicrobial activity against Bifidobacterium animalis ATCC 27536; format: functional; summary of the method: as §4
[36] = system: Bifidobacterium bifidum; assay: Antimicrobial activity against Bifidobacterium bifidum R0071; format: functional; summary of the method: as §4
[37] = system: Bifidobacterium bifidum; assay: Antimicrobial activity against 90 mins oxgall-stressed Bifidobacterium bifidum BB12 after 18 hrs; format: functional; summary of the method: as §3
[38] = Antimicrobial activity against 60 min 1 M HCl-stressed Bifidobacterium infantis ATCC 15697 after 18 hrs; format: functional, Bifidobacterium longum subsp. infantis; settings: Bifidobacterium longum; summary of the method: as §1
[39] = system: Bifidobacterium longum; assay: Antimicrobial activity against Bifidobacterium longum R0175; format: functional; summary of the method: as §4
[40] = system: Bifidobacterium longum; assay: Antimicrobial activity against 90 mins oxgall-stressed Bifidobacterium longum ATCC 15708 after 18 hrs; format: functional; summary of the method: as §3
[41] = system: Bifidobacterium longum; assay: Antimicrobial activity against 90 mins hydrogen peroxide-stressed Bifidobacterium longum ATCC 15707 after 18 hrs; format: functional; summary of the method: as §2
[42] = system: Bifidobacterium longum; assay: Antimicrobial activity against 90 mins hydrogen peroxide-stressed Bifidobacterium longum R0175 after 18 hrs; format: functional; summary of the method: as §2
[43] = system: Bifidobacterium longum; assay: Antimicrobial activity against 60 min 1 M HCl-stressed Bifidobacterium longum R0175 after 18 hrs; format: functional; summary of the method: as §1
[44] = system: Bifidobacterium bifidum; assay: Antimicrobial activity against 90 mins hydrogen peroxide-stressed Bifidobacterium bifidum BB12 after 18 hrs; format: functional; summary of the method: as §2
[45] = system: Bifidobacterium longum; assay: Antimicrobial activity against 90 mins hydrogen peroxide-stressed Bifidobacterium longum P/N 601377 after 18 hrs; format: functional; summary of the method: as §2
[46] = system: Bifidobacterium thermophilum; assay: Antimicrobial activity against Bifidobacterium thermophilum ATCC 25866; format: functional; summary of the method: as §4
[47] = system: Bifidobacterium animalis; assay: Antimicrobial activity against 90 mins oxgall-stressed Bifidobacterium animalis ATCC 27536 after 18 hrs; format: functional; summary of the method: as §3

**Q.** For `NC[C@H]1O[C@H](O[C@H]2[C@H](O)[C@@H](O[C@H]3O[C@H](CO)[C@@H](O)[C@H](N)[C@H]3O)[C@H](N)C[C@@H]2N)[C@H](O)[C@@H](O)[C@@H]1O` [KANAMYCIN], which MIC [1] is on record?
**A.** 250 µg/mL (≈ 516 µM)

**Q.** And the MIC [2]?
**A.** 500 µg/mL (≈ 1030 µM)

**Q.** What about the MIC [3] of the same compound?
**A.** 250 µg/mL (≈ 516 µM)

**Q.** What about the MIC [4] of the same compound?
**A.** 500 µg/mL (≈ 1030 µM)

**Q.** And the MIC [5]?
**A.** 250 µg/mL (≈ 516 µM)

**Q.** And the MIC [6]?
**A.** 500 µg/mL (≈ 1030 µM)

**Q.** What about the MIC [7] of the same compound?
**A.** > 500 µg/mL

**Q.** And the MIC [8]?
**A.** 250 µg/mL (≈ 516 µM)

**Q.** What about the MIC [9] of the same compound?
**A.** 500 µg/mL (≈ 1030 µM)

**Q.** What about the MIC [10] of the same compound?
**A.** 125 µg/mL (≈ 258 µM)

**Q.** What about the MIC [11] of the same compound?
**A.** 500 µg/mL (≈ 1030 µM)

**Q.** And the MIC [12]?
**A.** 250 µg/mL (≈ 516 µM)

**Q.** What about the MIC [13] of the same compound?
**A.** > 500 µg/mL

**Q.** And the MIC [14]?
**A.** 500 µg/mL (≈ 1030 µM)

**Q.** And the MIC [15]?
**A.** 500 µg/mL (≈ 1030 µM)

**Q.** And the MIC [16]?
**A.** 250 µg/mL (≈ 516 µM)

**Q.** What about the MIC [17] of the same compound?
**A.** 500 µg/mL (≈ 1030 µM)

**Q.** What about the MIC [18] of the same compound?
**A.** 500 µg/mL (≈ 1030 µM)

**Q.** And the MIC [19]?
**A.** > 500 µg/mL

**Q.** And the MIC [20]?
**A.** 500 µg/mL (≈ 1030 µM)

**Q.** And the MIC [21]?
**A.** 500 µg/mL (≈ 1030 µM)

**Q.** And the MIC [22]?
**A.** 500 µg/mL (≈ 1030 µM)

**Q.** What about the MIC [23] of the same compound?
**A.** > 500 µg/mL

**Q.** What about the MIC [24] of the same compound?
**A.** 500 µg/mL (≈ 1030 µM)

**Q.** What about the MIC [25] of the same compound?
**A.** > 500 µg/mL

**Q.** And the MIC [26]?
**A.** 500 µg/mL (≈ 1030 µM)

**Q.** And the MIC [27]?
**A.** 0.98 µg/mL (≈ 2.02 µM)

**Q.** And the MIC [28]?
**A.** > 500 µg/mL

**Q.** What about the MIC [29] of the same compound?
**A.** 500 µg/mL (≈ 1030 µM)

**Q.** What about the MIC [30] of the same compound?
**A.** 500 µg/mL (≈ 1030 µM)

**Q.** What about the MIC [31] of the same compound?
**A.** > 500 µg/mL

**Q.** And the MIC [32]?
**A.** 500 µg/mL (≈ 1030 µM)

**Q.** And the MIC [33]?
**A.** 500 µg/mL (≈ 1030 µM)

**Q.** What about the MIC [34] of the same compound?
**A.** 500 µg/mL (≈ 1030 µM)

**Q.** What about the MIC [35] of the same compound?
**A.** 500 µg/mL (≈ 1030 µM)

**Q.** And the MIC [36]?
**A.** 500 µg/mL (≈ 1030 µM)

**Q.** And the MIC [37]?
**A.** 500 µg/mL (≈ 1030 µM)

**Q.** What about the MIC [38] of the same compound?
**A.** 500 µg/mL (≈ 1030 µM)

**Q.** What about the MIC [39] of the same compound?
**A.** 500 µg/mL (≈ 1030 µM)

**Q.** What about the MIC [40] of the same compound?
**A.** 500 µg/mL (≈ 1030 µM)

**Q.** What about the MIC [41] of the same compound?
**A.** 500 µg/mL (≈ 1030 µM)

**Q.** What about the MIC [42] of the same compound?
**A.** 500 µg/mL (≈ 1030 µM)

**Q.** What about the MIC [43] of the same compound?
**A.** 250 µg/mL (≈ 516 µM)

**Q.** And the MIC [44]?
**A.** 500 µg/mL (≈ 1030 µM)

**Q.** What about the MIC [45] of the same compound?
**A.** 250 µg/mL (≈ 516 µM)

**Q.** What about the MIC [46] of the same compound?
**A.** > 500 µg/mL

**Q.** What about the MIC [47] of the same compound?
**A.** 500 µg/mL (≈ 1030 µM)
